# Results published in ChEMBL document CHEMBL3865827, “A novel class of ethacrynic acid derivatives as promising drug-like potent generation of anticancer agents with established mechanism of action” (Eur J Med Chem, 2016).
# The source made the active and inactive calls. No cut-off for these calls is given here.
# Columns and labels:
# [1] = Cell cycle arrest in human HL60 cells assessed as accumulation at sub G1 phase at 2.5 uM after 48 hrs by propidium iodide-staining based FACS analysis (reference value: 1.4 %); format: functional; details: HL-60
# Procedure, shortened: (§1)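 HL60 cells, 25,000 per well, exposed 24 and 48 h to 2.5 µM compounds; controls DMSO (1% final). Propidium iodide staining, flow cytometry; fractions in sub-G1, G0/G1, S and G2/M quantified.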
# [2] = Cell cycle arrest in human HL60 cells assessed as accumulation at G0/G1 phase at 2.5 uM after 48 hrs by propidium iodide-staining based FACS analysis (reference value: 43.8 %); format: functional; details: HL-60; procedure, shortened: as §1
# HL-60 [3] = experiment: Induction of apoptosis in human HL60 cells assessed as intact cells at 50 uM after 24 hrs by Annexin V/7AAD-dual staining based FACS analysis (reference value: 91.6 %); format: functional
# Procedure, shortened: (§2)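 HL60 cells treated 24 h with EA (10 or 50 µM) or derivatives (5 µM); controls vehicle only. Annexin V/7-AAD staining, flow cytometry; cells classed as dead, necrotic/late apoptotic, intact or early apoptotic, as percentages.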
# HL-60 [4] = experiment: Induction of apoptosis in human HL60 cells assessed as early apoptotic cells at 10 to 50 uM after 24 hrs by Annexin V/7AAD-dual staining based FACS analysis; format: functional, cell-based; procedure, shortened: as §2
# [5] = Antiproliferative activity against human SKOV3 cells after 24 to 72 hrs by MTS assay; format: functional, cell-based; details: SK-OV-3
# [6] = Cytotoxicity against human HL60 cells assessed as reduction in cell viability after 24 hrs by MTS assay; format: functional, cell-based; details: HL-60, 24 h
# [7] = Cell cycle arrest in human HL60 cells assessed as accumulation at G2/M phase at 2.5 uM after 24 hrs by propidium iodide-staining based FACS analysis (reference value: 5.1 %); format: functional; details: HL-60; procedure, shortened: as §1
# HL-60 [8] = experiment: Induction of apoptosis in human HL60 cells assessed as necrotic/late apoptotic cells at 50 uM after 24 hrs by Annexin V/7AAD-dual staining based FACS analysis (reference value: 0.6 %); format: functional; procedure, shortened: as §2
# HL-60 [9] = experiment: Selectivity index, ratio of IC50 for Cyprinus carpio EPC to IC50 for human HL60 cells
# HL-60 [10] = experiment: Induction of apoptosis in human HL60 cells assessed as dead cells at 10 uM after 24 hrs by Annexin V/7AAD-dual staining based FACS analysis (reference value: 0.1 %); format: functional
# HL-60 [11] = experiment: Induction of apoptosis in human HL60 cells assessed as intact cells at 10 uM after 24 hrs by Annexin V/7AAD-dual staining based FACS analysis (reference value: 91.6 %); format: functional; procedure, shortened: as §2
# HL-60 [12] = experiment: Induction of apoptosis in human HL60 cells assessed as dead cells at 10 to 50 uM after 24 hrs by Annexin V/7AAD-dual staining based FACS analysis
# [13] = Cell cycle arrest in human HL60 cells assessed as accumulation at sub G1 phase at 2.5 uM after 24 hrs by propidium iodide-staining based FACS analysis (reference value: 2.6 %); format: functional; details: HL-60; procedure, shortened: as §1
# [14] = Cell cycle arrest in human HL60 cells assessed as accumulation at G2/M phase at 2.5 uM after 48 hrs by propidium iodide-staining based FACS analysis (reference value: 2.2 %); format: functional; details: HL-60; procedure, shortened: as §1
# [15] = Cell cycle arrest in human HL60 cells assessed as accumulation at G0/G1 phase at 2.5 uM after 24 hrs by propidium iodide-staining based FACS analysis (reference value: 43.5 %); format: functional; details: HL-60; procedure, shortened: as §1
# HL-60 [16] = experiment: Induction of apoptosis in human HL60 cells assessed as dead cells at 50 uM after 24 hrs by Annexin V/7AAD-dual staining based FACS analysis (reference value: 0.1 %); format: functional
# [17] = Antiproliferative activity against Cyprinus carpio EPC after 24 to 72 hrs by MTS assay
# HL-60 [18] = experiment: Antiproliferative activity against human HL60 cells at 50 uM after 24 hrs by viacount-reagent based FACS analysis
# HL-60 [19] = experiment: Induction of apoptosis in human HL60 cells assessed as necrotic/late apoptotic cells at 10 to 50 uM after 24 hrs by Annexin V/7AAD-dual staining based FACS analysis
# [20] = Antiproliferative activity against human MCF7 cells after 24 to 72 hrs by MTS assay; format: functional, cell-based
# [21] = Antiproliferative activity against human PC3 cells after 24 to 72 hrs by MTS assay; format: functional, cell-based; details: PC-3
# [22] = Antiproliferative activity against human KB cells after 24 to 72 hrs by MTS assay; format: functional, cell-based
# Procedure, shortened: (§3)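 Cells plated, then dosed 24 h later with compounds in DMSO (1% final; controls DMSO alone), exposed 24 or 72 h. Proliferation inhibition measured as previously reported (MTS/NADH reagent). IC50 from duplicate experiments over 0.5 nM–100 µM. KB grown in D-MEM with 10% fetal calf serum, penicillin, streptomycin, fungizone, 5% CO2; other lines in complete RPMI. EPC are quiescent Cyprinus carpio endothelial progenitor cells.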
# KB [23] = experiment: Induction of necrosis in human KB cells assessed as increase in LDH release at 50 uM after 24 to 48 hrs by fluorescence assay; format: functional, cell-based
# [24] = Antiproliferative activity against human HL60 cells after 24 to 72 hrs by MTS assay; format: functional, cell-based; details: HL-60; procedure, shortened: as §3
# HL-60 [25] = experiment: Induction of apoptosis in human HL60 cells assessed as necrotic/late apoptotic cells at 10 uM after 24 hrs by Annexin V/7AAD-dual staining based FACS analysis (reference value: 0.6 %); format: functional; procedure, shortened: as §2
# HL-60 [26] = experiment: Induction of apoptosis in human HL60 cells assessed as early apoptotic cells at 50 uM after 24 hrs by Annexin V/7AAD-dual staining based FACS analysis (reference value: 7.7 %); format: functional; procedure, shortened: as §2
# HCT-116 = experiment: Induction of necrosis in human HCT116 cells assessed as increase in LDH release 50 uM after 24 to 48 hrs by fluorescence assay; format: functional, cell-based
# MRC5 = experiment: Induction of necrosis in human MRC5 SV2 cells assessed as increase in LDH release at 50 uM after 24 to 48 hrs by fluorescence assay; format: functional, cell-based
# [27] = Antiproliferative activity against human OVCAR8 cells after 24 to 72 hrs by MTS assay; format: functional, cell-based; details: OVCAR-8
# [28] = Antiproliferative activity against human HCT116 cells after 24 to 72 hrs by MTS assay; format: functional, cell-based; details: HCT-116
# HL-60 [29] = experiment: Induction of apoptosis in human HL60 cells assessed as intact cells at 10 to 50 uM after 24 hrs by Annexin V/7AAD-dual staining based FACS analysis; format: functional, cell-based; procedure, shortened: as §2
# HL-60 [30] = experiment: Induction of apoptosis in human HL60 cells assessed as early apoptotic cells at 10 uM after 24 hrs by Annexin V/7AAD-dual staining based FACS analysis (reference value: 7.7 %); format: functional; procedure, shortened: as §2
# KB [31] = experiment: Selectivity index, ratio of IC50 for Cyprinus carpio EPC to IC50 for human KB cells
# [32] = Cell cycle arrest in human HL60 cells assessed as accumulation at S phase at 2.5 uM after 24 hrs by propidium iodide-staining based FACS analysis (reference value: 48.9 %); format: functional; details: HL-60; procedure, shortened: as §1
# [33] = Cell cycle arrest in human HL60 cells assessed as accumulation at S phase at 2.5 uM after 48 hrs by propidium iodide-staining based FACS analysis (reference value: 52.6 %); format: functional; details: HL-60; procedure, shortened: as §1
compound,measurement,setting,value
C=C(CC)C(=O)c1ccc(OCC(=O)O)c(Cl)c1Cl [ETHACRYNIC ACID],Activity,[1],3.1%
same,Activity,[2],41.5%
same,Activity,HL-60 [3],57.9%
same,Activity,HL-60 [4],Active
same,IC50,[5],> 100 µM
same,IC50,[6],38 µM
same,Activity,[7],8.3%
same,Activity,HL-60 [8],0.8%
same,Ratio IC50,HL-60 [9],>2
same,Activity,HL-60 [10],0.1%
same,Activity,HL-60 [11],87.8%
same,Activity,HL-60 [12],Active
same,Activity,[13],2.7%
same,Activity,[14],1.3%
same,Activity,[15],45.4%
same,Activity,HL-60 [16],0%
same,IC50,[17],> 100 µM
same,Activity,HL-60 [18],Active
same,Activity,HL-60 [19],Active
same,IC50,[20],41 µM
same,IC50,[21],75 µM
same,IC50,[22],11 µM
same,Activity,KB [23],Active
same,IC50,[24],46 µM
same,Activity,HL-60 [25],0.9%
same,Activity,HL-60 [26],41.3%
same,Activity,HCT-116,Active
same,Activity,MRC5,Active
same,IC50,[27],72 µM
same,IC50,[28],75 µM
same,Activity,HL-60 [29],Active
same,Activity,HL-60 [30],11.2%
same,Ratio IC50,KB [31],>9
same,Activity,[32],43.6%
same,Activity,[33],54.1%
